High-throughput results deposited in PubChem BioAssay by several laboratories.
WT yeast gro inh – growth inhibition of WT yeast, mitochondrial fusion screen | mitochondrial fusion phenotypic screen, WT strain | inhibition, % at 10 µM | 190,000 compounds, 2.1% hits; in the data active = inhibition above about 58%; tested in S. cerevisiae
bCat nuc transl – alters nuclear translocation of beta-catenin in HeLa cells | immunofluorescence imaging | AID 1665 | 190,000 compounds, 0.3% hits | nuclear translocation activity, % at 5 µM;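 active = nuclear translocation activity above 50% at 5 µM, with a well cell count of 50 or more; inconclusive = wells under 50 cells across six images, flagged as toxic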;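 note: per-cell ratio of nuclear to cytoplasmic median beta-catenin stain intensity; plate controls were DMSO negative control for no effect and GSK-3 inhibitor IX positive control for full effect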
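System: Human HeLa cells, endogenous beta-catenin | Compound dosing: 5 µM primary, 0.02–20 µM confirmation | Timing: 24 h compound exposure at 37°C, 5% CO2 | Measured by: Fluorescence imaging of beta-catenin antibody stain plus DAPI | Read-out basis: % activation of per-cell nuclear versus cytoplasmic median beta-catenin signal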
Pf gametocyte – inhibitors of late stage P. falciparum gametocyte viability; inhibition, % at 10.9 µM; P. falciparum stage V gametocytes, ATP luminescence, 24 h; 150,000 compounds, 0.065% hits; AID 743093;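 active = inhibition above the mean plus 3 SD of compounds within the control limits, set per campaign, cut at about 38% in these data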;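 note: 0% = DMSO wells and 100% = medium only without gametocytes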
MT stabilize HCS – microtubule stabilization, imaging screen | HeLa tubulin immunostaining HCS, 24 h; share of cells brighter than vehicle mean+2SD | % tubulin-high responders, % at 10 µM | 200,000 compounds, 0.83% hits | AID 2205;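 active = plate Z-score above 3 for both tubulin-high and condensed-nucleus cell shares, with cell loss under 80%, at 10 µM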;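 note: anti alpha tubulin signal scored within the nucleus-defined area of each cell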
Cl transport mod – modulates chloride dependent transport by human KCC2; AID 1456; KCC2 cells, thallium flux FluoZin-2 fluorescence; B-score of Tl+ flux slope (higher = more flux/activation; lower = inhibition) at 10 µM; Q9H2X9; 190,000 compounds, 2.2% hits;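 active = thallium flux slope and its plate-corrected score both differing from the plate sample mean at a set confidence after two filtering rounds, in either direction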;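 note: slope of fluorescence scaled to starting intensity during 10 to 20 s after thallium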
Target sequence (Q9H2X9 whole entry, looked up): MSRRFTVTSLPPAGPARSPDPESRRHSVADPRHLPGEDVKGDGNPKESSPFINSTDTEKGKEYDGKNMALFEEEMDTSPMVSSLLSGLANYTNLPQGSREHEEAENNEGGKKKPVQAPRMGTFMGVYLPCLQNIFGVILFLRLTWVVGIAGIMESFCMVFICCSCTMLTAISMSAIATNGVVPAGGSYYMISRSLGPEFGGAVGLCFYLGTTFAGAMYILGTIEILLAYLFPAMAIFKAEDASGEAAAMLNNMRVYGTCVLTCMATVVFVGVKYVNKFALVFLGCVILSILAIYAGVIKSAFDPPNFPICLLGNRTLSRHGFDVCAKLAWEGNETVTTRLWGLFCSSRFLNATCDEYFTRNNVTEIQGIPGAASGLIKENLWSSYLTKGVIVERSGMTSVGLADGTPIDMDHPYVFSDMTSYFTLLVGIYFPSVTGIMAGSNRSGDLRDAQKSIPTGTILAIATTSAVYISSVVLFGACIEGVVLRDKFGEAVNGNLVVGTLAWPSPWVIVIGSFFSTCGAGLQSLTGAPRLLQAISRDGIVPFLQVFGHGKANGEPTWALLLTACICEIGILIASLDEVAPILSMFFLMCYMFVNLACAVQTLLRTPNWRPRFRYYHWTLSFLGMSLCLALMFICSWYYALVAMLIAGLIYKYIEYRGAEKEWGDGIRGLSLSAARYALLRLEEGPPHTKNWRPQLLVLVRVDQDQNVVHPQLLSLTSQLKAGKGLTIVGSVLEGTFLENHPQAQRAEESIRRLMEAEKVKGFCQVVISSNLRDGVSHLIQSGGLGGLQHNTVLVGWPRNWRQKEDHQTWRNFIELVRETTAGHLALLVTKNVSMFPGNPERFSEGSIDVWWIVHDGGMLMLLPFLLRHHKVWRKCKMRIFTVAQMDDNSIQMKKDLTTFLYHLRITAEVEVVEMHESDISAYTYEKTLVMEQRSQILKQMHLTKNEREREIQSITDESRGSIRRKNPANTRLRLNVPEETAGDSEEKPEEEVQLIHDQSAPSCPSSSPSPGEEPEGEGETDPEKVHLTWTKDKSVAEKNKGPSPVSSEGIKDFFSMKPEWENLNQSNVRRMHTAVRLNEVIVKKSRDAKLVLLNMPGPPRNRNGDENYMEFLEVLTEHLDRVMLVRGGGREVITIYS
An asterisk follows results filed as active; ? = inconclusive; . = no result given. In the library only some 4% were active in any assay of this set; here they are far more common.

SMILES	WT yeast gro inh	bCat nuc transl	Pf gametocyte	MT stabilize HCS	Cl transport mod
Cc1ccc(-n2cc(CNCCc3cscn3)c(-c3ccc(F)cc3)n2)cc1	68.6*	-4.3	.	2.3	0.123
O=C(O)c1cccc(NS(=O)(=O)c2ccc3c(c2)C(=O)c2ccccc2C3=O)c1	.	-1.6	-5.3	.	-1.61
O=C(Nc1ccc(N2CCCCC2)cc1)c1ccccn1	60.6*	-3.1	.	4.6	-0.58
C[C@H](NC(N)=O)C(=O)OCC(=O)NCc1cccs1	-20.7	-1.6	9.9	3.3	0.598
Cc1ccc2oc(-c3cccc(NC(=S)NC(=O)/C=C/c4ccco4)c3)nc2c1	-6.1	11.2	3.7	37.2*	-1.11
Fc1ccc(C2c3cccn3CCN2C(=S)Nc2cccc(Br)c2)cc1 (stereo unspecified)	86.3*	-1.0	.	6.3	0.214
COc1cc(C2c3sc(=O)[nH]c3SC3C(=O)N(c4ccc(Br)cc4)C(=O)C32)ccc1O (stereo unspecified)	.	-0.3	-0.1	.	.
C/C(N)=C(/C#N)C(=O)COC(=O)c1ccccc1Oc1ccccc1	0.6	3.3	-6.2	2.0	-0.3
Cc1ccc(Cn2nnnc2CN2CCC(NC(=O)C(C)(C)C)CC2)cc1	-10.3	-0.1	.	1.3	0.667
CCOc1ccc(C(=O)C(CCC(CN(C)C)C(=O)c2ccc(OCC)cc2)CN(C)C)cc1 (stereo unspecified)	63.6*	9.0	-3.4	5.4	0.987
Cc1oc(C(C)(C)C)cc1C(=O)N1CCN(C(c2ccccc2)c2ccccc2)CC1	.	-1.8	8.0	.	-0.84
O=[N+]([O-])c1ccccc1OCCNCc1ccccc1	.	.	22.8	.	.
CC(C)(C)c1ccc(CNc2ccc([N+](=O)[O-])cn2)cc1	80.0*	-4.9	-14.8	2.0	0.622
CCS(=O)(=O)N1CCC(NC(=O)C(Cc2cccc(OC)c2OC)NC(C)=O)CC1 (stereo unspecified)	.	.	-9.7	.	.
O=[N+]([O-])c1cc([N+](=O)[O-])c(N2CCCCCC2)cc1NCCO	80.2*	7.1	-24.8	2.1	.
COc1ccc(C2NC(=S)NC(C)=C2C(=O)Nc2ccccn2)cc1 (stereo unspecified)	-8.0	1.8	.	9.2*	-0.00341
CCC[C@@H]1C[C@@]1(CCC)[C@@H](NP(=O)(c1ccccc1)c1ccccc1)c1ccc(C(=O)OC)cc1	68.0*	7.2	.	3.3	-1.25
CCOC(=O)c1cnc(-n2nc(C)cc2C)nc1N(CC)CC	70.0*	2.2	-3.3	3.1	-0.274
O=C(CCSc1nc2ccccc2s1)N/N=C/c1c(O)ccc2ccccc12	-16.1	1.7	14.8	20.6*	0.22
COc1ccc(-c2csc(Nc3ccccc3)n2)cc1	68.6*	0.4	-0.3	3.2	0.985
Cc1nc2c3cc(F)ccc3n(Cc3ccccc3)c2s1	38.3	-0.3	-10.7	28.0*	-0.286
CCOc1ccc2c(c1)OC1(CCC(C)C1)CC2=O (stereo unspecified)	.	.	-16.4	.	.
CC(NCc1ccc(-c2ccccc2)cc1)C(O)c1ccccc1 (stereo unspecified)	68.1	46.6	-9.4	11.0	0.444
CCCCOc1ccc(-c2cc(C(=O)NNC(=S)NCC)c3ccccc3n2)cc1	53.3	-1.4	.	4.2	3.85
Cc1ccc(C)c(Cn2c(O)c(N=NC(=S)Nc3ccccc3F)c3ccccc32)c1	-20.6	0.1	-7.7	2.8	4
SMILES	WT yeast gro inh	bCat nuc transl	Pf gametocyte	MT stabilize HCS	Cl transport mod
COc1ccc(S(=O)(=O)n2ccnc2C)c(C)c1C	.	.	-13.2	.	.
CCN1CC(CN(C)Cc2nc(-c3cccs3)no2)CC1=O (stereo unspecified)	-8.5	-0.2	2.6	1.6	0.412
C=CCn1c(SCC(=O)NC(=O)c2cccn2C)nc2ccccc2c1=O	-4.4	1.4	-14.9	2.7	-1.2
O=C(CSc1nnnn1-c1ccc2c(c1)OCO2)NCc1ccccc1	13.8	.	.	42.4*	-1.31
Clc1cccc(-c2ccc(C=Nc3ccc(N4CCOCC4)cc3)o2)c1	-4.3	-0.3	.	2.3	1.04
C=CCNC(=S)N/N=C/c1ccc(C)c([N+](=O)[O-])c1	22.8	.	.	4.1	1.25
O=C(Nc1ccccc1Cl)c1ccc(COc2ccc3c(c2)CCC3)cc1	-6.5	-0.3	-17.7	2.8	1.51
CCCCNC(=S)N1CCn2cccc2C1c1ccc(F)cc1 (stereo unspecified)	61.5*	-1.8	-14.6	2.5	1
COc1ccc(S(=O)(=O)Nc2ccccc2-c2nnn(CC(=O)Nc3ccccc3OC)n2)cc1	-0.2	-0.3	-2.0	14.2*	-0.229
O=C(CCc1ccccc1)NC(=S)Nc1ccccc1Br	75.0*	-4.3	24.4	3.8	3.22
CCOc1ccc(-n2cc(C(=O)c3cc(Cl)ccc3O)cc(C#N)c2=O)cc1	59.5*	-0.2	-14.2	2.8	0.271
